The list is not random: actives were taken first. Their share in the collection is about 3.6%.
SENP1 inh: blocks the human SENP1 SUMO protease catalytic domain; recombinant SENP1 catalytic domain, CyPet-SUMO1-YPet FRET cleavage; 360,000 compounds, 0.21% hits; AID 624204; inhibition, % at 10 µM;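 active = inhibition at least 30% at 10 µM, raw YFP signal under a set limit, fluorescence ratio 0.5 to 1.5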;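 also: 0% = enzyme with DMSO and 100% = no enzyme wells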
Target sequence (Q9P0U3 419-644 limits assumed): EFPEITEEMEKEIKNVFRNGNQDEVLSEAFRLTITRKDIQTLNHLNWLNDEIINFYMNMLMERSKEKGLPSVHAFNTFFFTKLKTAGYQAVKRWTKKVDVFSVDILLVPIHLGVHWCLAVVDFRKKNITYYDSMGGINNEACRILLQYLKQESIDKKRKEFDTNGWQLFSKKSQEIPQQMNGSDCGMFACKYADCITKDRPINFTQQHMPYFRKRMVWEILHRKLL
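Material: hSENP1 catalytic domain, recombinant; medium: Tris pH 8 with BME, BSA, NP40 and catalase; compound: single concentration of 10 µM compound, 0.5% DMSO final; technique: FRET read of cyan and yellow fluorescence; timing: 50 min enzyme reaction, room temperature, light-protected; reagent: SFCypet-SUMO1-SFYpet substrate at 25 nM; control set: no-enzyme low, enzyme-DMSO high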
NR3A LBD binder: modulates the human NR3A ligand-binding domain; 340,000 compounds, 2.5% hits; NR3A LBD differential scanning fluorimetry, Tm shift; 0% = protein alone, 100% = glycine-bound protein; AID 1259313; Tm shift relative to glycine control, % at 25 µM;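 active = melting temperature shift of at least 10% of the positive control shift, at one fixed dose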
ATG4B inh: inhibitors of human ATG4B cysteine protease; ATG4B cleavage of LC3-PLA2, NBD-HPC fluorescence, 1 h; Q9Y4P1; inhibition, % at 8.33 µM; 340,000 compounds, 0.51% hits; AID 504462; in the data active = inhibition above about 40%
NadD inh: inhibitors of Staphylococcus aureus NadD | 360,000 compounds, 0.78% hits | inhibition, % at 20 µM | purified NadD enzyme, colorimetric absorbance read-out; in the data active = inhibition above about 26%
UCH37 DUB inh: human UCH37 deubiquitinating enzyme inhibition; AID 588478; 330,000 compounds, 0.33% hits; inhibition, % (test concentration not listed); purified proteasome/UCH37, Ub-AMC cleavage fluorescence; Q9Y5K5;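 active = mean inhibition over replicate wells above about 20%, limit read from the data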;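 also: 0% = compound-free wells with enzyme and 100% = wells lacking proteasome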
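Reagent: Ub-AMC substrate; assay system: Proteasome-associated human UCH37 deubiquitinase; controls: no-proteasome and no-compound wells; read-out: % inhibition of Ub-AMC cleavage fluorescence; timing: 30 min preincubation with enzyme, 25 min cleavage at room temperature; signal: AMC fluorescence from Ub-AMC cleavage, excitation 355 nm, emission 460 nm; buffer or medium: Tris-HCl pH 7.4 plus ovalbumin, ATP-MgCl2, DTT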
ATG4B confirm: confirmation of human ATG4B inhibitors; shares compounds with ATG4B inh; ATG4B protease fluorescent substrate cleavage assay; inhibition, % at 8.33 µM; 320 compounds, 92% hits; AID 504757; in the data active = inhibition above about 39%
PLA2 ctr: counter-screen for ATG4B inhibitors: human phospholipase A2 | 1,600 compounds, 66% hits | inhibition, % at 8.33 µM | shares compounds with ATG4B inh | purified PLA2, NBD-C6-HPC fluorescence, 45 min | AID 588402; in the data active = inhibition above about 50%
Target sequence (P04054 whole entry, looked up): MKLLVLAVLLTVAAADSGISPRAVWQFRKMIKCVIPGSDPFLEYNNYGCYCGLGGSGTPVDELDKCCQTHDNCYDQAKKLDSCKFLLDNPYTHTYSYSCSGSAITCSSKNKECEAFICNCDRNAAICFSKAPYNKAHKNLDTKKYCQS
Starred values were filed as active, the others as inactive; x = not tested or not shown.

SMILES	SENP1 inh	NR3A LBD binder	ATG4B inh	NadD inh	UCH37 DUB inh	PLA2 ctr	others
COCCNc1nc(CSc2ccccc2)nc2sc(C)c(C)c12	-1	1	46*	-4	3	49
CC(CC(=O)Nc1ccc(Cl)cc1C(F)(F)F)=NNC(=O)c1cccs1	x	x	x	x	4	x
Clc1ccc(Cn2cc(C=Nn3cnnc3)c3ccccc32)cc1	x	x	x	x	2	x
CCc1cccc(C)c1NC(=O)COC(=O)c1c2c(nc3ccccc13)/C(=C\c1cccs1)CCC2	-43	-1	46*	21	-8	47
COc1cc(OC)cc(-c2nc3ccccc3c(=O)n2OC(=O)c2ccc(Br)cc2)c1	2	-2	55*	8	3	29	ATG4B confirm=30
CCC(C)[C@H](Nc1nc(-c2ccccc2)nc2c1oc1ccccc12)C(=O)O (some centres not stated)	1	-4	44*	3	-2	54*
Clc1nssc1=Nc1ccccc1	0	5	-3	18	2	x
COc1ccc(C2Nc3ccccc3C(=O)N2Cc2ccco2)cc1COc1ccc(F)cc1 (configuration not stated)	0	-5	0	3	-101	x
O=C(Nc1ccc(OC(F)(F)F)cc1)Nc1cccc([N+](=O)[O-])c1	3	13*	49*	-13	31*	58*
O=C(/C=C\c1ccccc1OC(=O)c1ccccc1F)c1cc2ccccc2o1	-5	-5	45*	-4	0	51*
Nc1c(C(=O)NN=Cc2ccc(Cl)cc2)cnn1-c1ccccc1	x	x	x	x	3	x
O=C(c1ccc2c(=O)n(Cc3ccc4c(c3)OCO4)c(=S)[nH]c2c1)N1CCCCC1	1	-1	55*	11	4	8
Cc1cccc(OCC(=O)NN=Cc2cn[nH]c2-c2ccc(Cl)c(Cl)c2)c1	x	x	x	x	2	x
O=C(COc1ccccc1)Nc1cccc(-c2nn[nH]n2)c1	3	7	-3	2	2	x
CC(C(=O)O)N1C(=O)/C(=C/c2cccn2C)SC1=S (configuration not stated)	-36	1	9	-5	18	x
CCCN1/C(=C2/SC(=S)N(CC)C2=O)C=Cc2ccccc21	6	-5	2	5	4	x
COC(=O)c1cc(NC(=O)c2ccccc2)c(=O)oc1C	-2	-2	1	0	5	x
C=CCNC(=S)Nc1ccc2cn[nH]c2c1	-2	1	-8	20	0	x
COC(=O)c1ccc(CSc2nc3c(c(=O)n2-c2ccc(F)cc2)SCC3)o1	0	-1	48*	-3	4	50
Oc1c(Br)cc(Br)cc1C=NCc1ccccc1	-30	1	73*	2	3	71*
CC(=O)Nc1cccc(-c2nc3ccccc3[nH]2)c1	2	-15	-6	-4	-5	x
CCOC(=O)Cn1cc(C=NN2C(=O)C3C4C=CC(C4)C3C2=O)c2ccccc21 (configuration not stated)	x	x	x	x	1	x
Cc1ccc(C=NNC(=O)c2ccccc2OCc2ccc(F)cc2)o1	x	x	x	x	6	x
Clc1ccc(-c2ccc(C=Nc3ccc(N4CCOCC4)cc3)o2)cc1	-68	-11	23	-7	3	x
CCOc1ccc(-c2cc(NC(=O)c3c(F)cccc3F)c(C(=O)O)s2)cc1	-7	-7	92*	4	3	94*
SMILES	SENP1 inh	NR3A LBD binder	ATG4B inh	NadD inh	UCH37 DUB inh	PLA2 ctr	others
CN(C)c1ccc(-c2c(-c3ccc4c(c3)OCO4)noc2-c2ccsc2)cn1	3	0	-1	6	1	x
O=C(NCc1ccc(F)cc1)Nc1ccc(Cl)cc1	2	1	46*	-9	3	54*
Cc1ccc(-c2[nH]nc3c2C(c2ccc(OC(=O)N4CCOCC4)cc2)C(C#N)=C(N)O3)cc1 (configuration not stated)	1	-6	43*	0	8	42	ATG4B confirm=78*
Cc1ccccc1/C=C1\CCCc2ccccc2C1=O	0	2	53*	1	0	61*
Cc1ccc(C(=O)Nc2cccc3ccccc23)cc1	1	-2	-2	-7	2	x
Cc1cccc(C(=O)Nc2ccc(C(=O)c3ccccc3)cc2)c1	-12	-2	22	-13	3	x

High-throughput results from PubChem BioAssay.
